Source: ChEMBL document CHEMBL1671716, “Antimicrobial susceptibility patterns for recent clinical isolates of anaerobic bacteria in South Korea” (2010)
Converted amounts (≈) assume the structure as drawn.

Experiments:
[1] = system: Bifidobacterium adolescentis; assay: Antimicrobial activity against Bifidobacterium adolescentis assessed as percent resistant isolates after 48 hrs by agar dilution method; assay type: functional
Outline: (§1)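 CLSI agar dilution on recent Korean clinical anaerobe isolates. Inoculum 10^5 CFU per spot by replicator. Plates incubated in an anaerobic chamber at 37°C for 48 h. For piperacillin plus tazobactam, tazobactam was held constant at 4 μg/ml. Resistance and susceptibility rates derived from MICs.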

Hoylesella oralis = assay: Antimicrobial activity against Prevotella oralis assessed as percent susceptible isolates after 48 hrs by agar dilution method; assay type: functional
Outline: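 CLSI agar dilution MIC testing of clinical isolates. 10^5 CFU spotted by replicator, plates incubated 48 h at 37°C in an anaerobic chamber. Susceptibility rates derived from the MICs.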

Eggerthella lenta [2] = assay: Antimicrobial activity against Eubacterium lentum assessed as percent resistant isolates after 48 hrs by agar dilution method; assay type: functional; outline: as §1
[3] = system: Porphyromonas asaccharolytica; assay: Antimicrobial activity against Porphyromonas asaccharolytica after 48 hrs by agar dilution method; assay type: functional
Outline: (§2)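 CLSI agar dilution (M11-A7); inoculum 10^5 CFU applied by replicator; plates incubated anaerobically 48 h at 37°C. For piperacillin-tazobactam, tazobactam held constant at 4 μg/ml.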

Fusobacterium nucleatum = assay: Antimicrobial activity against Fusobacterium nucleatum after 48 hrs by agar dilution method; assay type: functional; outline: as §2
Bacteroides ovatus [4] = assay: Antimicrobial activity against Bacteroides ovatus assessed as percent resistant isolates after 48 hrs by agar dilution method; assay type: functional; outline: as §1
Bacteroides fragilis [5] = assay: Antimicrobial activity against Bacteroides fragilis assessed as percent susceptible isolates after 48 hrs by agar dilution method; assay type: functional
Eubacterium sp. [6] = assay: Antimicrobial activity against Eubacterium sp. assessed as percent susceptible isolates after 48 hrs by agar dilution method; assay type: functional; outline: as §2
Bacteroides caccae [7] = assay: Antimicrobial activity against Bacteroides caccae assessed as percent resistant isolates after 48 hrs by agar dilution method; assay type: functional; outline: as §1
Clostridioides difficile [8] = assay: Antimicrobial activity against Clostridium difficile assessed as percent susceptible isolates after 48 hrs by agar dilution method; assay type: functional
Phocaeicola vulgatus [9] = assay: Antimicrobial activity against Bacteroides vulgatus assessed as percent resistant isolates after 48 hrs by agar dilution method; assay type: functional; outline: as §1
Actinomyces israelii [10] = assay: Antimicrobial activity against Actinomyces israelii assessed as percent susceptible isolates after 48 hrs by agar dilution method; assay type: functional
Bifidobacterium sp. [11] = assay: Antimicrobial activity against Bifidobacterium sp. after 48 hrs by agar dilution method; assay type: functional
Outline: (§3)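 MICs on clinical anaerobe isolates by the CLSI agar dilution method. Inoculum of 10^5 CFU applied with a Steers replicator. Plates incubated 48 h at 37°C in an anaerobic chamber.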

Prevotella buccae = assay: Antimicrobial activity against Prevotella buccae assessed as percent susceptible isolates after 48 hrs by agar dilution method; assay type: functional, Segatella buccae; outline: as §2
Eubacterium sp. [12] = assay: Antimicrobial activity against Eubacterium sp. after 48 hrs by agar dilution method; assay type: functional; outline: as §2
Finegoldia magna [13] = assay: Antimicrobial activity against Finegoldia magna after 48 hrs by agar dilution method; assay type: functional; outline: as §2
Clostridioides difficile [14] = assay: Antimicrobial activity against Clostridium difficile after 48 hrs by agar dilution method; assay type: functional
Anaerococcus prevotii [15] = assay: Antimicrobial activity against Anaerococcus prevotii assessed as percent susceptible isolates after 48 hrs by agar dilution method; assay type: functional
Anaerococcus prevotii [16] = assay: Antimicrobial activity against Anaerococcus prevotii assessed as percent resistant isolates after 48 hrs by agar dilution method; assay type: functional; outline: as §1
Bacteroides ovatus [17] = assay: Antimicrobial activity against Bacteroides ovatus after 48 hrs by agar dilution method; assay type: functional; outline: as §3
[18] = system: Peptoniphilus asaccharolyticus; assay: Antimicrobial activity against Peptoniphilus asaccharolyticus assessed as percent susceptible isolates after 48 hrs by agar dilution method; assay type: functional; outline: as §2
[19] = system: Peptoniphilus asaccharolyticus; assay: Antimicrobial activity against Peptoniphilus asaccharolyticus assessed as percent resistant isolates after 48 hrs by agar dilution method; assay type: functional; outline: as §1
[20] = system: Peptostreptococcus anaerobius; assay: Antimicrobial activity against Peptostreptococcus anaerobius assessed as percent susceptible isolates after 48 hrs by agar dilution method; assay type: functional; outline: as §1
Schaalia meyeri = assay: Antimicrobial activity against Actinomyces meyeri after 48 hrs by agar dilution method; assay type: functional; outline: as §3
Actinomyces israelii [21] = assay: Antimicrobial activity against Actinomyces israelii after 48 hrs by agar dilution method; assay type: functional; outline: as §3
Bacteroides fragilis [22] = assay: Antimicrobial activity against Bacteroides fragilis assessed as percent resistant isolates after 48 hrs by agar dilution method; assay type: functional; outline: as §1
Schaalia odontolytica [23] = assay: Antimicrobial activity against Actinomyces odontolyticus assessed as percent resistant isolates after 48 hrs by agar dilution method; assay type: functional; outline: as §1
[24] = system: Parabacteroides distasonis; assay: Antimicrobial activity against Bacteroides distasonis after 48 hrs by agar dilution method; assay type: functional; outline: as §3
Fusobacterium necrogenes = assay: Antimicrobial activity against Fusobacterium necrogenes after 48 hrs by agar dilution method; assay type: functional; outline: as §2
Phocaeicola vulgatus [25] = assay: Antimicrobial activity against Bacteroides vulgatus assessed as percent susceptible isolates after 48 hrs by agar dilution method; assay type: functional
Bacteroides ovatus [26] = assay: Antimicrobial activity against Bacteroides ovatus assessed as percent susceptible isolates after 48 hrs by agar dilution method; assay type: functional
Bacteroides caccae [27] = assay: Antimicrobial activity against Bacteroides caccae assessed as percent susceptible isolates after 48 hrs by agar dilution method; assay type: functional
Finegoldia magna [28] = assay: Antimicrobial activity against Finegoldia magna assessed as percent resistant isolates after 48 hrs by agar dilution method; assay type: functional; outline: as §1
Fusobacterium mortiferum = assay: Antimicrobial activity against Fusobacterium mortiferum after 48 hrs by agar dilution method; assay type: functional; outline: as §2
Bifidobacterium sp. [29] = assay: Antimicrobial activity against Bifidobacterium sp. assessed as percent resistant isolates after 48 hrs by agar dilution method; assay type: functional; outline: as §1
Parvimonas micra = assay: Antimicrobial activity against Peptostreptococcus micros assessed as percent susceptible isolates after 48 hrs by agar dilution method; assay type: functional; outline: as §1
Clostridium perfringens = assay: Antimicrobial activity against Clostridium perfringens assessed as percent susceptible isolates after 48 hrs by agar dilution method; assay type: functional
Eggerthella lenta [30] = assay: Antimicrobial activity against Eubacterium lentum assessed as percent susceptible isolates after 48 hrs by agar dilution method; assay type: functional; outline: as §2
[31] = system: Bifidobacterium adolescentis; assay: Antimicrobial activity against Bifidobacterium adolescentis after 48 hrs by agar dilution method; assay type: functional; outline: as §3
Eubacterium sp. [32] = assay: Antimicrobial activity against Eubacterium sp. assessed as percent resistant isolates after 48 hrs by agar dilution method; assay type: functional; outline: as §1
Prevotella bivia = assay: Antimicrobial activity against Prevotella bivia assessed as percent resistant isolates after 48 hrs by agar dilution method; assay type: functional; outline: as §1
Prevotella intermedia = assay: Antimicrobial activity against Prevotella intermedia after 48 hrs by agar dilution method; assay type: functional; outline: as §2
Clostridioides difficile [33] = assay: Antimicrobial activity against Clostridium difficile assessed as percent resistant isolates after 48 hrs by agar dilution method; assay type: functional
Anaerococcus prevotii [34] = assay: Antimicrobial activity against Anaerococcus prevotii after 48 hrs by agar dilution method; assay type: functional; outline: as §3
Actinomyces naeslundii = assay: Antimicrobial activity against Actinomyces naeslundii after 48 hrs by agar dilution method; assay type: functional; outline: as §3
[35] = system: Peptostreptococcus anaerobius; assay: Antimicrobial activity against Peptostreptococcus anaerobius after 48 hrs by agar dilution method; assay type: functional; outline: as §2
Bacteroides fragilis [36] = assay: Antimicrobial activity against Bacteroides fragilis after 48 hrs by agar dilution method; assay type: functional; outline: as §3
Schaalia odontolytica [37] = assay: Antimicrobial activity against Actinomyces odontolyticus assessed as percent susceptible isolates after 48 hrs by agar dilution method; assay type: functional

SMILES: C[C@@H](O)[C@H]1C(=O)N2C(C(=O)O)=C(S[C@@H]3CN[C@H](C(=O)N(C)C)C3)[C@H](C)[C@H]12 [MEROPENEM]
- Activity [1]: 0%
- Activity (Hoylesella oralis): 100%
- Activity (Eggerthella lenta [2]): 8%
- MIC [3]: 0.008 µg/mL (≈ 0.0209 µM)
- MIC (Fusobacterium nucleatum): 0.008 µg/mL (≈ 0.0209 µM)
- Activity (Bacteroides ovatus [4]): 0%
- Activity (Bacteroides fragilis [5]): 92%
- Activity (Eubacterium sp. [6]): 92%
- Activity (Bacteroides caccae [7]): 0%
- Activity (Clostridioides difficile [8]): 100%
- Activity (Phocaeicola vulgatus [9]): 0%
- Activity (Actinomyces israelii [10]): 92%
- MIC50 (Bifidobacterium sp. [11]): 0.125 µg/mL (≈ 0.326 µM)
- MIC90 (Bifidobacterium sp. [11]): 2 µg/mL (≈ 5.22 µM)
- Activity (Prevotella buccae): 100%
- MIC50 (Eubacterium sp. [12]): 0.125 µg/mL (≈ 0.326 µM)
- MIC90 (Eubacterium sp. [12]): 2 µg/mL (≈ 5.22 µM)
- MIC50 (Finegoldia magna [13]): 0.06 µg/mL (≈ 0.156 µM)
- MIC90 (Finegoldia magna [13]): 0.125 µg/mL (≈ 0.326 µM)
- MIC50 (Clostridioides difficile [14]): 2 µg/mL (≈ 5.22 µM)
- MIC90 (Clostridioides difficile [14]): 2 µg/mL (≈ 5.22 µM)
- Activity (Anaerococcus prevotii [15]): 100%
- Activity (Anaerococcus prevotii [16]): 0%
- MIC50 (Bacteroides ovatus [17]): 0.25 µg/mL (≈ 0.652 µM)
- MIC90 (Bacteroides ovatus [17]): 2 µg/mL (≈ 5.22 µM)
- Activity [18]: 100%
- Activity [19]: 0%
- Activity [20]: 100%
- MIC50 (Schaalia meyeri): 0.125 µg/mL (≈ 0.326 µM)
- MIC90 (Schaalia meyeri): 2 µg/mL (≈ 5.22 µM)
- MIC50 (Actinomyces israelii [21]): 0.125 µg/mL (≈ 0.326 µM)
- MIC90 (Actinomyces israelii [21]): 2 µg/mL (≈ 5.22 µM)
- Activity (Bacteroides fragilis [22]): 3%
- Activity (Schaalia odontolytica [23]): 8%
- MIC50 [24]: 0.25 µg/mL (≈ 0.652 µM)
- MIC90 [24]: 2 µg/mL (≈ 5.22 µM)
- MIC (Fusobacterium necrogenes): 0.008 µg/mL (≈ 0.0209 µM)
- Activity (Phocaeicola vulgatus [25]): 98%
- Activity (Bacteroides ovatus [26]): 98%
- Activity (Bacteroides caccae [27]): 98%
- Activity (Finegoldia magna [28]): 0%
- MIC (Fusobacterium mortiferum): 0.008 µg/mL (≈ 0.0209 µM)
- Activity (Bifidobacterium sp. [29]): 8%
- Activity (Parvimonas micra): 0%
- Activity (Clostridium perfringens): 100%
- Activity (Eggerthella lenta [30]): 92%
- MIC50 [31]: 0.125 µg/mL (≈ 0.326 µM)
- MIC90 [31]: 2 µg/mL (≈ 5.22 µM)
- Activity (Eubacterium sp. [32]): 8%
- Activity (Prevotella bivia): 0%
- MIC50 (Prevotella intermedia): 0.06 µg/mL (≈ 0.156 µM)
- MIC90 (Prevotella intermedia): 0.06 µg/mL (≈ 0.156 µM)
- Activity (Clostridioides difficile [33]): 0%
- MIC50 (Anaerococcus prevotii [34]): 0.06 µg/mL (≈ 0.156 µM)
- MIC90 (Anaerococcus prevotii [34]): 0.125 µg/mL (≈ 0.326 µM)
- MIC50 (Actinomyces naeslundii): 0.125 µg/mL (≈ 0.326 µM)
- MIC90 (Actinomyces naeslundii): 2 µg/mL (≈ 5.22 µM)
- MIC [35]: 0.01 µg/mL (≈ 0.0261 µM)
- MIC50 [35]: 0.25 µg/mL (≈ 0.652 µM)
- MIC90 [35]: 4 µg/mL (≈ 10.4 µM)
- MIC50 (Bacteroides fragilis [36]): 0.125 µg/mL (≈ 0.326 µM)
- MIC90 (Bacteroides fragilis [36]): 4 µg/mL (≈ 10.4 µM)
- Activity (Schaalia odontolytica [37]): 92%
